In ChEMBL document CHEMBL3734689, “Enzyme kinetics and inhibition of histone acetyltransferase KAT8” (Eur J Med Chem, 2015):
The source made the active and inactive calls. The rule behind the calls is not given here.

Key:
[1] = molecular target: T1, Histone acetyltransferase KAT8 (Homo sapiens) (UniProt Q9H7Z6); assay: Inhibition of recombinant N-terminal His6-tagged KAT8 (unknown origin) expressed in Escherichia Coli BL21 DE3 cells assessed as reduction of Co A level using histone H4 substrate at 400 uM after 15 mins by CPM fluorescence assay
T1 sequence (whole entry): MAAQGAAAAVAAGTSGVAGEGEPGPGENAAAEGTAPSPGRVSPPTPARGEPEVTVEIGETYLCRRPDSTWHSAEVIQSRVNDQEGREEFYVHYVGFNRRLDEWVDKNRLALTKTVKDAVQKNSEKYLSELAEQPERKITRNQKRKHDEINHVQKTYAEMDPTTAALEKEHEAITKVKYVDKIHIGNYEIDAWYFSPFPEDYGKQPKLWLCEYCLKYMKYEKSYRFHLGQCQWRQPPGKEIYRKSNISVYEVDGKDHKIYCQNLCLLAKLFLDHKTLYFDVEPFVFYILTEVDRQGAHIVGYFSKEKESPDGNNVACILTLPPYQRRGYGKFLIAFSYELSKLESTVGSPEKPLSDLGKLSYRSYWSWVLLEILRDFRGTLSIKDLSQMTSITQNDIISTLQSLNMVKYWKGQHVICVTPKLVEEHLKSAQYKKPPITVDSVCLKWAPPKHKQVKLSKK

[2] = molecular target: Histone acetyltransferase p300 (Homo sapiens) (UniProt Q09472); assay: Inhibition of human recombinant Histone acetyltransferase p300 catalytic domain (1284-1672 residues) using [3H]Acetyl-CoA and histone H3 substrate at 200 uM after 1 hr by liquid scintillation counting
[3] = molecular target: Histone acetyltransferase p300 (Homo sapiens) (UniProt Q09472); assay: Inhibition of human recombinant Histone acetyltransferase p300 catalytic domain (1284-1672 residues) using [3H]Acetyl-CoA and histone H3 substrate at 50 uM after 1 hr by liquid scintillation counting
In short: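 p300 activity was measured by radiolabel transfer to the histone substrate. Compounds were tested at a single 50 µM concentration, and the value is the percent inhibition.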

[4] = molecular target: T1, Histone acetyltransferase KAT8 (Homo sapiens); assay: Inhibition of recombinant N-terminal His6-tagged KAT8 (unknown origin) expressed in Escherichia Coli BL21 DE3 cells assessed as reduction of Co A level using histone H4 substrate after 15 mins by CPM fluorescence assay

Histone acetyltransferase p300 (Homo sapiens), sequence (Q09472 whole entry, the tested form may be a part): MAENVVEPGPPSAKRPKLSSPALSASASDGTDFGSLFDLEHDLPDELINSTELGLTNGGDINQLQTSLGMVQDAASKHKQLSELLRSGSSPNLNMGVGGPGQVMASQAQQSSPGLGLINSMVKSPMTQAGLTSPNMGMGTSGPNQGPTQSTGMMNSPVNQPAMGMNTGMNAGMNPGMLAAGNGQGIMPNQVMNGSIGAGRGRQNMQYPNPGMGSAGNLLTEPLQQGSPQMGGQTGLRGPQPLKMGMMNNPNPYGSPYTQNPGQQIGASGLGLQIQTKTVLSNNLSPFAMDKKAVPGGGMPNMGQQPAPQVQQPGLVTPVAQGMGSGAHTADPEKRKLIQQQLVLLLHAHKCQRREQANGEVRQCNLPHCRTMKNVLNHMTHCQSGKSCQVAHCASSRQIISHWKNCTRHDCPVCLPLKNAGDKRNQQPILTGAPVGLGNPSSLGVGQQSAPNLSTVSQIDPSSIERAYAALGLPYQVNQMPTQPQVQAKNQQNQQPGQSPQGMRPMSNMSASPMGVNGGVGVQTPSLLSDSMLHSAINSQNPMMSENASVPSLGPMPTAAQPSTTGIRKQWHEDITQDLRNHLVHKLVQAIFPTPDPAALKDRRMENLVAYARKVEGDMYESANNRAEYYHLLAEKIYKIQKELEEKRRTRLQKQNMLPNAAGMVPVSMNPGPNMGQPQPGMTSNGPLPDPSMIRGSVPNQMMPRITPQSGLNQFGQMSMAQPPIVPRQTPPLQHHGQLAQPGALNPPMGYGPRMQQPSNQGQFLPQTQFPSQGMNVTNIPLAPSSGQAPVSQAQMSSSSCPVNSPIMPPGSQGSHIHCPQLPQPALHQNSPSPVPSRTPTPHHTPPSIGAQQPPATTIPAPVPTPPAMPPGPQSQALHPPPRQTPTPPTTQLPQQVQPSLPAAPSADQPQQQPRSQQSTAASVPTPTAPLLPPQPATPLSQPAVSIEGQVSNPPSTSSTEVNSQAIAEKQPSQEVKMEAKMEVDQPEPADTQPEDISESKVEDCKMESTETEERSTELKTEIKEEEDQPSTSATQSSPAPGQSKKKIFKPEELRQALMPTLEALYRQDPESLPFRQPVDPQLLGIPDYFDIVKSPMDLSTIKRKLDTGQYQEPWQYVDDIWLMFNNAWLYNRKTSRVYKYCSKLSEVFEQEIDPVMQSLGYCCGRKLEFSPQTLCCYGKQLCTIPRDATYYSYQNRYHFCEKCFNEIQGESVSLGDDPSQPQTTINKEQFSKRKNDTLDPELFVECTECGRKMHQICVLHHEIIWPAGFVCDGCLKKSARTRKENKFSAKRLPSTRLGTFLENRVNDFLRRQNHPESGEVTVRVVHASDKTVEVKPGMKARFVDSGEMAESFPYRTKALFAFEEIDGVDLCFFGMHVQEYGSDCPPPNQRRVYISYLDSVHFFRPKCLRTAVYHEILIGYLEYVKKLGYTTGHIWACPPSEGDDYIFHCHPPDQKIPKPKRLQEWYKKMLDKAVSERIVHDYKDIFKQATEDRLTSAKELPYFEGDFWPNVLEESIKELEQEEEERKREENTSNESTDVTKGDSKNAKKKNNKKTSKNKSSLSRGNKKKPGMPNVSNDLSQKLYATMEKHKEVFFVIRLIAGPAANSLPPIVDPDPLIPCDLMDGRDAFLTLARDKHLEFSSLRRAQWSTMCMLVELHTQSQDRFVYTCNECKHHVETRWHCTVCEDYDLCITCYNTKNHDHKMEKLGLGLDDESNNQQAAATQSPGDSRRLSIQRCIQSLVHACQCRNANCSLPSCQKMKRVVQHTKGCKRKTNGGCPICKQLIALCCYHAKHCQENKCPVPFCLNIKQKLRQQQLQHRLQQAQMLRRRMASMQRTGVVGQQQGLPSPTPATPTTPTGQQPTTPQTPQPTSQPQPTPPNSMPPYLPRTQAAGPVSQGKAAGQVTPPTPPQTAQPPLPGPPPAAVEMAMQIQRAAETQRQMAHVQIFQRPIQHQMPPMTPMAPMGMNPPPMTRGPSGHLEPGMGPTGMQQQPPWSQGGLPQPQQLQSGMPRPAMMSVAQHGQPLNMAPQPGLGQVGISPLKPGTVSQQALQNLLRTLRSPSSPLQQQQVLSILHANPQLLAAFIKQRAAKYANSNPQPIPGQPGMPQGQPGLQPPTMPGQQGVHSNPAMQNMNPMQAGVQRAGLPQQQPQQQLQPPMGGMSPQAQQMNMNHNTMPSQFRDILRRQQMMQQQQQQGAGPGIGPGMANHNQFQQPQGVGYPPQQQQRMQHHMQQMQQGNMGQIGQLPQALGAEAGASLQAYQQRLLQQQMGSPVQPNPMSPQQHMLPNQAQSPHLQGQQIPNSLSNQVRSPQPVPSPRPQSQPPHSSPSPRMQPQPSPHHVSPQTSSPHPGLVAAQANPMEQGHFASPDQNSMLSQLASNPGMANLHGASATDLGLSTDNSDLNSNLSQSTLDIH

Compound	inhibition [1]	inhibition [2]	inhibition [3]	logIC50 [4]
CCCCCc1cccc(O)c1C(=O)O	inactive	inactive	inactive	> 2.8
CCCCCCCCCCCCCCCc1cccc(O)c1C(=O)O			97%	
CCCCCCCCCCCCCCCc1ccc(O)c(C(=O)O)c1	> 50%		85%	2.42
O=C(O)c1c(O)cccc1CCCCCCCCCCCO	> 50%	inactive	inactive	2.72
CCCCCCCCCCc1ccc(O)c(C(=O)O)c1	> 50%		95%	2.28

Second part, the compound after the results:

inhibition [1]	inhibition [2]	inhibition [3]	logIC50 [4]	Compound
inactive	inactive	inactive	> 2.8	CCCCCCCSCC(=O)c1ccccc1O
> 50%		88%	2.09	CCCCCCCCCCc1cccc(O)c1C(=O)O
inactive			> 2.8	CC1=NN(c2ccc(C(=O)O)cc2)C(=O)/C1=C/c1ccc(-c2cc(C)c(C)cc2[N+](=O)[O-])o1
inactive	inactive	inactive	> 2.8	CCCCCc1ccc(O)c(C(=O)O)c1
inactive	inactive	inactive	> 2.8	O=C(O)c1c(O)cccc1CCCCCO
